Data as given in ChEMBL document CHEMBL1122241, “A simplified high-pressure liquid chromatography method for determining lipophilicity for structure-activity relationships” (J Med Chem, 1983).

Assays:
[1] = Compound is evaluated for […] log k; format: physicochemical; details: octanol/water
In short: (§1)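 Log k' was measured by reverse-phase HPLC on dry-packed deactivated C18/Corasil columns (10 and 50 cm, 2-mm i.d.) at 22 °C, flow 1 mL/min, with UV detection at 254 nm. The mobile phase was methanol-modified aqueous phosphate buffer at μ 0.15. Void time came from methanol injection, and k' = (tr − t0)/t0.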

[2] = Negative log of molar concentration (-log ED50) required to reduce cell division by 50% in Arbacia egg; format: functional
Oryctolagus cuniculus = species on record: Oryctolagus cuniculus; assay: Negative log of minimum effective dose (moles per kilogram) in rabbits (hypnotic); format: functional
Escherichia coli [3] = assay: Minimum inhibitory concentration (bacteriostatic) against Escherichia coli at pH 7.2 (Sauterne''s medium); format: functional
[4] = Negative log of Langmuir's alpha constant (-log alpha), which is inversely proportional to the effective binding constant (protein binding); format: ADME
Escherichia coli [5] = assay: Minimum inhibitory concentration (bacteriostatic) against Escherichia coli at pH 7.4; format: functional
[6] = (§2) pKa value is evaluated; format: physicochemical
Rattus norvegicus = species on record: Rattus norvegicus; format: functional
[7] = A pKa value is evaluated; format: physicochemical
[8] = as §2; format: physicochemical; remark: listed apart in the source
In short: (§3)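 Determined in-house by computer-controlled spectrophotometric titration (absorbance vs. pH) of each sulfonamide. Samples were in buffered aqueous solution of HCl/HOAc/Mops/glycine, 0.0005 N each. A manual wavelength scan of each compound set the wavelength at which its titration was run.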

[9] = pKa value is evaluated; activity is unretained; format: physicochemical; in short: as §3
[10] = ACompound is evaluated for […] log k; format: physicochemical; details: octanol/water
In short: as §1, with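 “0.15. Calculated pH was 7.45 for sulfonamides and 7.31 for barbiturates.” for “0.15.”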

C=CCC1(CC=C)C(=O)NC(=O)NC1=O [ALLOBARBITAL]
Log K [1]: 0.6 | -Log ED50 [2]: 1.79 | -Log C (Oryctolagus cuniculus): 3.54

CCC1(CC)C(=O)NC(=O)N(C)C1=O [METHARBITAL]
Log K [1]: 0.71 | -Log C (Oryctolagus cuniculus): 3.12

Cc1noc(NS(=O)(=O)c2ccc(N)cc2)c1C [SULFISOXAZOLE]
-Log C (Escherichia coli [3]): -0.45 | Log K [1]: 0.762 | -Log alpha [4]: -1.73 | -Log C (Escherichia coli [5]): 4.56

CCC1(CCC(C)C)C(=O)NC(=O)NC1=O [AMOBARBITAL]
Log K [1]: 1.33 | -Log ED50 [2]: 2.82

CCC1(CC)C(=O)NC(=O)NC1=O [BARBITAL]
pKa [6]: 7.75 | Log K [1]: 0.16 | -Log C (Rattus norvegicus): 1.32 | -Log ED50 [2]: 1.49 | -Log C (Oryctolagus cuniculus): 3.09

CN1C(=O)NC(=O)C(C)(C2=CCCCC2)C1=O (stereo not drawn) [HEXOBARBITAL]
pKa [7]: 7.36 | Log K [1]: 1.13 | -Log C (Oryctolagus cuniculus): 4.37

C=CCC1(C(C)C#CCC)C(=O)NC(=O)N(C)C1=O (stereo not drawn) [METHOHEXITAL]
pKa [6]: 4.74 | Log K [1]: 1.96 | -Log C (Oryctolagus cuniculus): 4.74

C=CCC1(C(C)CCC)C(=O)NC(=O)NC1=O (stereo not drawn) [SECOBARBITAL]
pKa [6]: 7.92 | Log K [1]: 1.52 | -Log C (Rattus norvegicus): 3.19 | -Log ED50 [2]: 3.62 | -Log C (Oryctolagus cuniculus): 4.2

Cc1cc(C)nc(NS(=O)(=O)c2ccc(N)cc2)n1 [SULFAMETHAZINE]
-Log C (Escherichia coli [3]): 0.11 | pKa [6]: 7.7 | Log K [1]: 1.49 | -Log alpha [4]: -2.28

CCC1(c2ccccc2)C(=O)NC(=O)NC1=O [PHENOBARBITAL]
pKa [6]: 7.26 | Log K [1]: 0.56 | -Log C (Rattus norvegicus): 1.88 | -Log ED50 [2]: 2.02 | -Log C (Oryctolagus cuniculus): 3.32

C=CCC1(C(C)CCC)C(=O)NC(=S)NC1=O (stereo not drawn) [THIAMYLAL]
Log K [1]: 1.72 | -Log C (Oryctolagus cuniculus): 4.15

Cc1ccnc(NS(=O)(=O)c2ccc(N)cc2)n1 [SULFAMERAZINE]
-Log C (Escherichia coli [3]): 0.06 | pKa [6]: 6.98 | Log K [1]: 0.829 | -Log alpha [4]: -2.23 | -Log C (Escherichia coli [5]): 4.469

C=CCC1(CC(C)C)C(=O)NC(=O)NC1=O [BUTALBITAL]
pKa [6]: 7.54 | Log K [1]: 1.01 | -Log C (Rattus norvegicus): 2.8 | -Log C (Oryctolagus cuniculus): 3.63

Nc1ccc(S(=O)(=O)Nc2nccs2)cc1 [SULFATHIAZOLE]
-Log C (Escherichia coli [3]): -0.18 | pKa [6]: 7.25 | Log K [1]: 0.887 | -Log alpha [4]: -2.45 | -Log C (Escherichia coli [5]): 4.597

CCCC(C)C1(CC)C(=O)NC(=O)NC1=O (stereo not drawn) [PENTOBARBITAL]
pKa [6]: 8.02 | Log K [1]: 1.32 | -Log C (Rattus norvegicus): 3.07 | -Log ED50 [2]: 2.92 | -Log C (Oryctolagus cuniculus): 4.05

C=CCC1(C(C)C)C(=O)NC(=O)NC1=O [APROBARBITAL]
pKa [6]: 7.73 | Log K [1]: 0.75 | -Log C (Rattus norvegicus): 2.41 | -Log ED50 [2]: 2.01 | -Log C (Oryctolagus cuniculus): 3.6

Cc1cc(NS(=O)(=O)c2ccc(N)cc2)no1 [SULFAMETHOXAZOLE]
-Log C (Escherichia coli [3]): 0.06 | -Log alpha [4]: -2.51 | -Log C (Escherichia coli [5]): 4.634

Nc1ccc(S(=O)(=O)Nc2ncccn2)cc1 [SULFADIAZINE]
-Log C (Escherichia coli [3]): -0.08 | Log K [1]: 0.223 | -Log alpha [4]: -2.99 | -Log C (Escherichia coli [5]): 4.337

CCCC(C)C1(CC)C(=O)NC(=S)NC1=O (stereo not drawn) [THIOPENTAL]
Log K [1]: 1.52 | -Log C (Oryctolagus cuniculus): 3.98

CC(=O)NS(=O)(=O)c1ccc(N)cc1 [SULFACETAMIDE]
-Log C (Escherichia coli [3]): -0.52 | pKa [8]: 5.78 | Log K [9]: activity is unretained | -Log alpha [4]: -3.15 | -Log C (Escherichia coli [5]): 3.248

Nc1ccc(S(N)(=O)=O)cc1 [SULFANILAMIDE]
-Log C (Escherichia coli [3]): -2.11 | -Log alpha [4]: -2.98 | -Log C (Escherichia coli [5]): 2.824

COc1ccc(NS(=O)(=O)c2ccc(N)cc2)nn1 [SULFAMETHOXYPYRIDAZINE]
-Log C (Escherichia coli [3]): 0 | pKa [6]: 7.2 | Log K [1]: 1.35 | -Log alpha [4]: -1.75 | -Log C (Escherichia coli [5]): 4.57

[H]/N=C(/N)NS(=O)(=O)c1ccc(N)cc1 [SULFAGUANIDINE]
-Log C (Escherichia coli [3]): 1.81 | pKa [6]: 12 | Log K [1]: -0.00612

CCC1(C2=CCCCC2)C(=O)NC(=O)NC1=O [CYCLOBARBITAL]
pKa [6]: 7.36 | Log K [1]: 0.91 | -Log ED50 [2]: 2.24

CCC(C)C1(CC)C(=O)NC(=O)NC1=O (stereo not drawn) [BUTABARBITAL]
pKa [7]: 7.89 | Log K [10]: 0.95 | -Log C (Oryctolagus cuniculus): 3.63
